Data as given in ChEMBL document CHEMBL1135797, “Carbonic anhydrase activators: high affinity isozymes I, II, and IV activators, incorporating a beta-alanyl-histidine scaffold” (2002).

Columns and labels:
Homo sapiens [1] = species: Homo sapiens; assay: (§1) Ex vivo carbonic anhydrase activation after 30 min incubation of human erythrocytes with 5 uM activator Histamine; type: functional
Procedure, shortened: (§2)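 Freshly isolated human blood washed in Tris buffer (pH 7.40, 5 mM), erythrocytes incubated with 5 µM activator solution at 37 °C with gentle stirring; cells washed three times to remove unbound compound, lysed in distilled water, centrifuged; CA activity of lysate measured by 4-nitrophenyl acetate esterase assay (400 nm, pH 7.40, 25 °C). Untreated cells taken as 100%.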

Homo sapiens [2] = species: Homo sapiens; assay: (§3) Ex vivo carbonic anhydrase activation after 60 min incubation of human erythrocytes with 5 uM activator Histamine; type: functional; procedure, shortened: as §2
[3] = target: Carbonic anhydrase 1 (Homo sapiens) (UniProt P00915); assay: In vitro carbonic anhydrase activation in human cloned Carbonic anhydrase I (hCA I)
[4] = target: Carbonic anhydrase 2 (Homo sapiens) (UniProt P00918); assay: In vitro carbonic anhydrase activation in human cloned Carbonic anhydrase II (hCA II)
Homo sapiens [5] = species: Homo sapiens; assay: as §3; type: functional; remark: listed apart in the source
Procedure, shortened: (§4)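 Fresh human blood washed repeatedly with 5 mM Tris pH 7.40 and centrifuged; erythrocytes incubated with 5 µM activator at 37 °C with gentle stirring. Cells washed three times with buffer to remove unbound compound, lysed in distilled water and centrifuged. Lysate CA activity measured by 4-nitrophenyl acetate esterase assay at 400 nm. Buffer-only cells set as 100%.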

[6] = target: T1, Carbonic anhydrase 4 (Bos taurus) (UniProt Q95323); assay: In vitro carbonic anhydrase IV activation in bovine lung microsomes.; details: Microsome
T1 sequence (whole entry): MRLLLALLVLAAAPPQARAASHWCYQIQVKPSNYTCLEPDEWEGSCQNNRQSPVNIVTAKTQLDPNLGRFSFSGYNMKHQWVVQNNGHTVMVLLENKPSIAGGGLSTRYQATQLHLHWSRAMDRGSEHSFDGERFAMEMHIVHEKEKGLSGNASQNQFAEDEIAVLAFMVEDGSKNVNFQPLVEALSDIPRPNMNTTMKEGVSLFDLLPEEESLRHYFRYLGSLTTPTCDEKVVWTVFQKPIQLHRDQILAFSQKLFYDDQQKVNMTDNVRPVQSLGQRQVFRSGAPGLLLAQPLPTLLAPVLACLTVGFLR
Procedure, shortened: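 CA IV isolated from bovine lung microsomes and quantified by ethoxzolamide titration; used at 39 nM. 4-Nitrophenyl acetate hydrolysis initial rates followed at 400 nm, 25 °C, pH 7.40, substrate 2×10-2 to 1×10^-6 M. Activator preincubated with enzyme 15 min at room temperature. Dilutions down to 0.1 nM. Non-enzymatic rate subtracted. KA given as mean of at least three determinations.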

Homo sapiens [7] = species: Homo sapiens; assay: as §1; type: functional; procedure, shortened: as §4; remark: listed apart in the source

Chain of Carbonic anhydrase 1 (Homo sapiens) (P00915 2-261 limits assumed): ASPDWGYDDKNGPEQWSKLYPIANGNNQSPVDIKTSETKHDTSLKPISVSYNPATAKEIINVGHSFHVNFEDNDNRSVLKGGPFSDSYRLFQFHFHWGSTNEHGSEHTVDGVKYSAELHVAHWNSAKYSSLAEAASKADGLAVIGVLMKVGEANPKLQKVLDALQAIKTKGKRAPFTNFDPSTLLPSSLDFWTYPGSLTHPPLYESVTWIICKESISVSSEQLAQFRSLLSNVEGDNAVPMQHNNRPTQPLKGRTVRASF

KA [3] [µM] | KA [4] [µM] | KA [6] [µM] | SMILES | CA (Homo sapiens [1]) [%] | CA (Homo sapiens [2]) [%] | CA (Homo sapiens [5]) [%] | CA (Homo sapiens [7]) [%]
0.01 | 1.2 | 0.2 | N=C(N)NCCC[C@H](NC(=O)NS(=O)(=O)c1ccc(F)cc1)C(=O)NCCC(=O)N[C@@H](Cc1c[nH]cn1)C(=O)O |  |  | 225 | 186
0.002 | 0.01 | 0.005 | O=C(CCNC(=O)[C@H](Cc1c[nH]cn1)NC(=O)CCNC(=O)NS(=O)(=O)c1ccc(F)cc1)N[C@@H](Cc1c[nH]cn1)C(=O)O |  |  | 283 | 254
0.15 | 9 | 2.9 | Cc1ccccc1S(=O)(=O)NC(=O)N1CCCC[C@@H]1C(=O)NCCC(=O)NC(Cc1c[nH]cn1)C(=O)O (stereo partly specified) |  |  |  | 
0.22 | 13 | 2.4 | Cc1ccccc1S(=O)(=O)NC(=O)NCCCC(=O)NCCC(=O)N[C@@H](Cc1c[nH]cn1)C(=O)O |  |  |  | 
0.19 | 12 | 3.2 | O=C(CCCNC(=O)NS(=O)(=O)c1ccc(F)cc1)NCCC(=O)N[C@H](Cc1c[nH]cn1)C(=O)O |  |  |  | 
0.03 | 0.7 | 0.5 | Cc1ccccc1S(=O)(=O)NC(=O)N[C@@H](Cc1c[nH]cn1)C(=O)NCCC(=O)N[C@@H](Cc1c[nH]cn1)C(=O)O |  |  | 211 | 180
0.004 | 0.02 | 0.008 | Cc1ccccc1S(=O)(=O)NC(=O)NCCC(=O)N[C@@H](Cc1c[nH]cn1)C(=O)NCCC(=O)N[C@@H](Cc1c[nH]cn1)C(=O)O | 236 | 267 |  | 
0.14 | 7 | 2 | NC(=O)C[C@H](NC(=O)NS(=O)(=O)c1ccc(F)cc1)C(=O)NCCC(=O)N[C@@H](Cc1c[nH]cn1)C(=O)O |  |  |  | 
0.21 | 14 | 3.7 | Cc1ccccc1S(=O)(=O)NC(=O)N[C@@H](Cc1c[nH]c2ccccc12)C(=O)NCCC(=O)N[C@@H](Cc1c[nH]cn1)C(=O)O |  |  |  | 
0.16 | 9 | 3 | Cc1ccccc1S(=O)(=O)NC(=O)N1CCCC(C(=O)NCCC(=O)NC(Cc2c[nH]cn2)C(=O)O)C1 (stereo unspecified) |  |  |  | 

SMILES | KA [3] [µM] | KA [4] [µM] | KA [6] [µM] | CA (Homo sapiens [1]) [%] | CA (Homo sapiens [2]) [%] | CA (Homo sapiens [5]) [%] | CA (Homo sapiens [7]) [%]
NCCc1c[nH]cn1 [HISTAMINE] | 2 |  |  | 121 | 130 |  | 
